Tests used:
[1] = test system: lung adenocarcinoma H1650; experiment: MTT assay, H1650; assay type: cell-based; conditions: Homo sapiens, NCI-H1650, 24 h, read-out: IC50 ± S.D. H1650
Outline: (§1)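 Cell lines from ATCC were seeded at 10^4 cells per well in 100 μL medium. They were exposed to the test compound for 24 h at 37 °C under 5% CO2. Then 10 μL MTT (5.0 mg mL−1) was added for 4 h at 37 °C. Cells were lysed in isopropanol/conc. HCl/Triton X100 for 10 min at room temperature with shaking. Formazan was read at 570 nm, in triplicate.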

[2] = test system: human promyelocytic leukemia HL-60; experiment: MTT assay, HL-60; assay type: cell-based; conditions: read-out: IC50 ± S.D. HL-60, 24 h, mean of 3 independent experiments
Outline: as §1

[3] = test system: human colon adenocarcinoma HT-29; experiment: MTT assay, HT-29; assay type: cell-based; conditions: read-out: IC50 ± S.D. HT-29, 24 h, mean of 3 independent experiments
Outline: as §1

PIM-1 = PIM-1 (Homo sapiens, UniProt P11309); experiment: PIM-1 kinase assay; assay type: biochemical
Chain of PIM-1 (P11309 whole entry): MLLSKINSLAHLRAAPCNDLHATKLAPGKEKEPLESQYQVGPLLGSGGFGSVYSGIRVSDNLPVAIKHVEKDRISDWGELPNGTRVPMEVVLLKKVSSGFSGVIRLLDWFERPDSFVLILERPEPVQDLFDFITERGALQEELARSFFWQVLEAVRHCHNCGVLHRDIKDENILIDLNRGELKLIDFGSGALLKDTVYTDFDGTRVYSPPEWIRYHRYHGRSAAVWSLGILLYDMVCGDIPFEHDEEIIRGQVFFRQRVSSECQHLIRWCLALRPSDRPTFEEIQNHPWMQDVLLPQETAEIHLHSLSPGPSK

PIM-2 = PIM-2 (Homo sapiens, UniProt Q9P1W9); experiment: PIM-2 kinase assay; assay type: biochemical
Chain of PIM-2 (Q9P1W9 whole entry): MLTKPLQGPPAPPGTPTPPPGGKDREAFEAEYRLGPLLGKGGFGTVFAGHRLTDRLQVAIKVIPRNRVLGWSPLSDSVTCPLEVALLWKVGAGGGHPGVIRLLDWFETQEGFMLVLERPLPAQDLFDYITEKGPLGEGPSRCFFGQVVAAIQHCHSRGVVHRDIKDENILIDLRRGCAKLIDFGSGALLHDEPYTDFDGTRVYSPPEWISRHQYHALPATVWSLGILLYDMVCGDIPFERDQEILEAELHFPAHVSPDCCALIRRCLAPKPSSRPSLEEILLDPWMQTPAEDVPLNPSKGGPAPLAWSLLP
Outline: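 Luminescent ADP-Glo readout of ADP formed. Enzyme, substrate, ATP and inhibitor were diluted in kinase buffer, with 5% DMSO as vehicle. The kinase reaction ran 60 min at room temperature. ADP-Glo Reagent was then added for 40 min, followed by Kinase Detection Reagent for 30 min, both at room temperature, before luminescence was recorded.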

PIM-3 = PIM-3 (Homo sapiens, UniProt Q86V86); experiment: PIM-3 kinase assay; assay type: biochemical
Outline: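 Radiometric filter assay. Active PIM-3 was mixed with substrate (1 mg mL−1 stock) and started with [33P]-ATP cocktail (250 μM ATP stock), then held 15 min at 30 °C. Aliquots were spotted onto P81 phosphocellulose, washed three times for about 10 min each in 1% phosphoric acid, and scintillation-counted. A no-substrate blank was subtracted. Kinase specific activity came from corrected cpm, ATP specific activity, time and enzyme amount.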

PIM-1 kinase = conditions: read-out: IC50 against PIM-1 kinase enzyme; cited from earlier work

| Compound | IC50 [1] | IC50 (PIM-2) | IC50 (PIM-3) | also measured |
| --- | --- | --- | --- | --- |
| COc1ccc(/C=C/C(=O)CC2(O)C(=O)Nc3cc(Br)ccc32)cc1 (centres unmarked) [Compound 4, (E)-6-bromo-3-hydroxy-3-(4-(4-methoxyphenyl)-2-oxobut-3-enyl) indolin-2-one] | > 100 µM | – | – | – |
| Nc1nccc(-c2c[nH]c3ccc(Br)cc23)n1 [Meridianin C, 4-(5-bromo-1H-indol-3-yl)pyrimidin-2-amine] | – | – | – | IC50 (PIM-1 kinase): 1.44 µM |

Now from value to compound, other results behind:

| IC50 [1] | IC50 (PIM-2) | IC50 (PIM-3) | Compound | also measured |
| --- | --- | --- | --- | --- |
| > 100 µM | – | – | COc1ccc(/C=C/C(=O)/C=C2/C(=O)Nc3cc(Br)ccc32)cc1 [Compound 5, (E)-6-bromo-3-((E)-4-(4-methoxyphenyl)-2-oxobut-3-enylidene)indolin-2 one] | IC50 [2]: 1.4 µM; IC50 [3]: 1.7 µM |
| > 100 µM | 0.22 ± 0.01 µM | 0.36 ± 0.012 µM | COc1ccc(/C=C/C(/C=C2/C(=O)Nc3cc(Br)ccc32)=N\O)cc1 [Compound 6, (E)-6-bromo-3-((2E,3E)-2-(hydroxyimino)-4-(4-methoxyphenyl)but-3-enylidene)indolin-2-one] | IC50 (PIM-1): 0.47 ± 0.013 µM |
| – | 0.64 ± 0.01 µM | 0.83 ± 0.013 µM | O=c1c(O)c(-c2ccc(O)c(O)c2)oc2cc(O)cc(O)c12 [Querecitin, quercetin, reference compound] | – |

— PMC9049778 (RSC Advances, 2020)
